From ChEMBL document CHEMBL3232748, “Effect of the 3- and 4-methyl groups on the opioid receptor properties of N-substituted trans-3,4-dimethyl-4-(3-hydroxyphenyl)piperidines” (2014)
Active and inactive are the calls of the source. The calls are words filed in the database; no cut-off is given here.

How the values were obtained:
[1] = target: Delta-type opioid receptor (Homo sapiens) (UniProt P41143); experiment: Antagonist activity at human delta opioid receptor expressed CHO cells assessed as inhibition of [35S]-GTP[gammaS] binding at 10 uM; assay type: functional, cell-based
Outline: (§1)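 Antagonism of [³⁵S]GTPγS binding stimulated by DAMGO (μ), DPDPE (δ) or U69,593 (κ) in CHO cells expressing the human receptor, tested at 10 μM.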

[2] = target: Mu-type opioid receptor (Homo sapiens) (UniProt P35372); experiment: Agonist activity at human mu opioid receptor expressed CHO cells assessed as inhibition of [35S]-GTP[gammaS] binding at 10 uM; assay type: cell-based
Outline: (§2)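 Single-point screen at 10 μM for intrinsic agonist activity in a [³⁵S]GTPγS binding assay, using membranes from CHO cells overexpressing the human μ, κ or δ opioid receptor.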

[3] = target: Kappa-type opioid receptor (Homo sapiens) (UniProt P41145); experiment: Agonist activity at human kappa opioid receptor expressed CHO cells assessed as inhibition of [35S]-GTP[gammaS] binding at 10 uM; assay type: functional, cell-based; outline: as §2
[4] = target: Delta-type opioid receptor (Homo sapiens) (UniProt P41143); experiment: Agonist activity at human delta opioid receptor expressed CHO cells assessed as inhibition of [35S]-GTP[gammaS] binding at 10 uM; assay type: functional, cell-based; outline: as §2
[5] = target: Kappa-type opioid receptor (Homo sapiens) (UniProt P41145); experiment: Antagonist activity at human kappa opioid receptor expressed CHO cells assessed as inhibition of [35S]-GTP[gammaS] binding at 10 uM; assay type: functional, cell-based; outline: as §1
[6] = target: Mu-type opioid receptor (Homo sapiens) (UniProt P35372); experiment: Antagonist activity at human mu opioid receptor expressed CHO cells assessed as inhibition of [35S]-GTP[gammaS] binding at 10 uM; assay type: cell-based; outline: as §1
[7] = target: Delta-type opioid receptor (Homo sapiens) (UniProt P41143); experiment: Agonist activity at human delta opioid receptor expressed CHO cells assessed as inhibition of [35S]-GTP[gammaS] binding relative to DPDPE maximal response; assay type: functional, cell-based
Outline: (§3)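 Agonist concentration–response in a [³⁵S]GTPγS binding assay at human δ receptor in CHO cells, using eight concentrations chosen to define the upper and lower asymptotes. EC₅₀ and Emax were calculated, with Emax given as a percentage of the maximum for DPDPE run on the same plate. Values are mean ± SE from at least three independent experiments.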

[8] = target: Delta-type opioid receptor (Homo sapiens) (UniProt P41143); experiment: Agonist activity at human delta opioid receptor expressed CHO cells assessed as inhibition of [35S]-GTP[gammaS] binding; assay type: functional, cell-based; outline: as §3
[9] = species on record: Mus musculus; experiment: Analgesic activity in mouse assessed as antagonism of morphine-induced antinociception by writhing test; assay type: functional
[10] = species on record: Mus musculus; experiment: Analgesic activity in mouse assessed as antagonism of U50488-induced antinociception by writhing test; assay type: functional
[11] = species on record: Homo sapiens; experiment: Selectivity, ratio of Ke for human mu opioid receptor to ratio of Ke for human kappa opioid receptor
Outline: (§4)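 Agonist-stimulated [³⁵S]GTPγS binding in CHO cells overexpressing the human receptor, stimulated by DAMGO (μ), DPDPE (δ) or U69,593 (κ). Agonist concentration–response curves were run with or without a fixed test concentration, using at least two test concentrations. Ke = [L]/(DR − 1) was calculated only when the agonist EC₅₀ shifted at least 4-fold. Values are mean ± SE from at least three experiments, and selectivity comes from the Ke values.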

[12] = species on record: Homo sapiens; experiment: Selectivity, ratio of Ke for human delta opioid receptor to ratio of Ke for human kappa opioid receptor; outline: as §4

Sequence of Delta-type opioid receptor (Homo sapiens) (P41143 whole entry): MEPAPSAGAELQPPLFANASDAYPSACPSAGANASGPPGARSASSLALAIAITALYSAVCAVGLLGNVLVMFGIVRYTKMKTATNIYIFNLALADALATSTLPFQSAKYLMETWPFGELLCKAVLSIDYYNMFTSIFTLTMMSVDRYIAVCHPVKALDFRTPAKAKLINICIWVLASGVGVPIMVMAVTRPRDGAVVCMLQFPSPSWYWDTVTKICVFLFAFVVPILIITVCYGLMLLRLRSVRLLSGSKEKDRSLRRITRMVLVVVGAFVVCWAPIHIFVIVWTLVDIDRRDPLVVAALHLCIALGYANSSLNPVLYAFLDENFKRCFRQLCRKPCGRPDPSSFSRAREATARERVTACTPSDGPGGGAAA
Sequence of Kappa-type opioid receptor (Homo sapiens) (P41145 whole entry): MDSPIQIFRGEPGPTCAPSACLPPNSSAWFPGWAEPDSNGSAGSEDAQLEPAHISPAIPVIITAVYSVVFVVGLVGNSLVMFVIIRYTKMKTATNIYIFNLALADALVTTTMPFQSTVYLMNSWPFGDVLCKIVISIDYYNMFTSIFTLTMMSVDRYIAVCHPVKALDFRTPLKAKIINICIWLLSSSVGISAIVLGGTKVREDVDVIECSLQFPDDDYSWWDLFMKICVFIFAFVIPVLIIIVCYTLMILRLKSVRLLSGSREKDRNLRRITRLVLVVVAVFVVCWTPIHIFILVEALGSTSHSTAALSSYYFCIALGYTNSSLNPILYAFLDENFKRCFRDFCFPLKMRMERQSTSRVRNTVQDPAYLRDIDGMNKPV
Sequence of Mu-type opioid receptor (Homo sapiens) (P35372 whole entry): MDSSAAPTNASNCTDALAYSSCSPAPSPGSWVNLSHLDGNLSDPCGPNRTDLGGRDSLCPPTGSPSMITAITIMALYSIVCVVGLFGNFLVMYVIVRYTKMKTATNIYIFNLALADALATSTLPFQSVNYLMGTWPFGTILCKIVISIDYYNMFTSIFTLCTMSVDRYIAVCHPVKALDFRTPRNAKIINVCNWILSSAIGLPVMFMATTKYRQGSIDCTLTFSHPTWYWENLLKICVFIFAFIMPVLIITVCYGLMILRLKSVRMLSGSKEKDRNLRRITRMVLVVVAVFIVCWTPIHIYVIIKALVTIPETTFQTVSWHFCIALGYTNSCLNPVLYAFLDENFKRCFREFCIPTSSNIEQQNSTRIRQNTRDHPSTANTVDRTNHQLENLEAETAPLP

Structure (SMILES) | Activity [2] | Activity [3] | Activity [4] | Activity [5] | Activity [6] | further results
CC1CN(C)CCC1c1cccc(O)c1 (configuration not stated) | – | – | – | – | – | Activity [1]: inactive
C[C@H]1CN(CCCc2ccccc2)CCN1c1cccc(O)c1 | inactive | inactive | inactive | – | – | –
CC1CN(CCCc2ccccc2)CCC1c1cccc(O)c1 (configuration not stated) | – | – | – | inactive | inactive | –
CN1CCC(c2cccc(O)c2)CC1 | inactive | inactive | inactive | – | inactive | Activity [1]: inactive
CN1CCC(C)(c2cccc(O)c2)CC1 | – | – | – | – | – | Emax [7]: 64%; ED50 [8]: 8.3 µM; ED50 ([9]; Mus musculus): 3.4 mg/kg
C[C@H]1CN(CCCc2ccccc2)CC[C@@]1(C)c1cccc(O)c1 | – | – | – | – | – | AD50 [9]: 0.28 mg/kg
C[C@H]1CN(C)CC[C@@]1(C)c1cccc(O)c1 | inactive | inactive | inactive | – | – | AD50 [10]: >5 mg/kg; AD50 [9]: 0.74 mg/kg
CN1CCN(c2cccc(O)c2)CC1 | inactive | inactive | inactive | inactive | – | –
Oc1cccc(N2CCN(CCCc3ccccc3)CC2)c1 | inactive | inactive | inactive | – | – | –
C[C@H]1CN(C)CCN1c1cccc(O)c1 | inactive | inactive | inactive | – | – | Activity [1]: inactive
CC1(c2cccc(O)c2)CCN(CCCc2ccccc2)CC1 | – | – | – | inactive | inactive | –
Oc1cccc(C2CCN(CCCc3ccccc3)CC2)c1 | – | – | – | inactive | inactive | Ratio Ke [11]: 13; Ratio Ke [12]: 72
